≈ marks a conversion by molar mass, not a printed value.
Assays:
[1] = test system: Mycobacterium intracellulare; test: Antibacterial activity against Mycobacterium intracellular ATCC 23068 by alamar blue method; type: functional, organism-based
Procedure, shortened: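 Modified Alamar blue method (Franzblau). Samples in DMSO serially diluted in 0.9% saline, in duplicate, final concentrations starting at 20 μg/mL. Inoculum adjusted to 0.5 McFarland, then diluted in Middlebrook 7H9 with OADC enrichment plus 5% Alamar blue. Fluorescence read (ex 544/em 590 nm) before and after incubation. IC50 from percent growth versus concentration. MIC is no detectable growth.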

Staphylococcus aureus [2] = test: Antibacterial activity against Staphylococcus aureus ATCC 29213 by NCCLS method; type: functional, organism-based
Procedure, shortened: (§1)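 Broth microdilution (modified NCCLS). Samples in DMSO serially diluted in 0.9% saline, tested in duplicate, highest final concentration 20 μg/mL. Inoculum matched to 0.5 McFarland standard by absorbance at 630 nm, then diluted in cation-adjusted Mueller–Hinton broth. Growth, solvent and medium controls on each plate. Absorbance at 530 nm read before and after incubation. IC50 taken from percent growth versus concentration plot; MIC is lowest concentration with no detectable growth; MBC is lowest concentration killing the organism.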

Escherichia coli = test: Antibacterial activity against Escherichia coli by NCCLS method; type: functional, organism-based
Procedure, shortened: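 Modified NCCLS broth microdilution. DMSO-dissolved samples serially diluted in 0.9% saline, tested in duplicate, final concentrations starting at 20 μg/mL. Inoculum set to 0.5 McFarland (absorbance 630 nm) and diluted in cation-adjusted Mueller–Hinton broth. Growth, solvent and medium controls on each plate. Read at 530 nm before and after incubation. IC50 from percent growth versus concentration. MIC is lowest concentration with no detectable growth.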

Staphylococcus aureus [3] = test: Antibacterial activity against methicillin-resistant Staphylococcus aureus ATCC 33591 by NCCLS method; type: functional, organism-based; procedure, shortened: as §1
[4] = Cytotoxicity against african green monkey Vero cell after 48 hrs by neutral red uptake assay; type: cell-based; settings: chlorocebus sabaeus, Vero cells; read-out: TC50
Procedure, shortened: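 VERO kidney fibroblasts seeded at 25,000 cells/well and incubated 24 h. Compounds added, highest concentration 10 μg/mL, then 48 h further incubation. Viable cells measured by neutral red assay. IC50 taken from growth-inhibition dose curves. Doxorubicin as positive control, DMSO as vehicle control.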

Aspergillus fumigatus = test: Antifungal activity against Aspergillus fumigatus ATCC 204305 by NCCLS method; type: functional, organism-based
Procedure, shortened: (§2)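 Modified NCCLS microdilution for fungi. Samples in DMSO serially diluted with 0.9% saline, in duplicate, final concentrations from 20 μg/mL down. Inocula matched to 0.5 McFarland (630 nm) and diluted in Sabouraud dextrose broth. Growth, solvent and medium controls included. OD 530 nm read before and after incubation. IC50 from percent growth curve. MIC is no detectable growth. MFC is lowest concentration killing the organism.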

Candida albicans = test: Antifungal activity against Candida albicans ATCC 90028 by NCCLS method; type: functional, organism-based; procedure, shortened: as §2
Cryptococcus neoformans = test: Antifungal activity against Cryptococcus neoformans ATCC 90113 by NCCLS method; type: functional, organism-based; procedure, shortened: as §2

SMILES: O=C(O)c1cn(C2CC2)c2cc(N3CCNCC3)c(F)cc2c1=O [CIPROFLOXACIN]
- MBC [1]: > 20 µg/mL
- MIC [1]: 0.5 µg/mL (≈ 1.51 µM)
- MBC (Staphylococcus aureus [2]): 0.5 µg/mL (≈ 1.51 µM)
- MIC (Staphylococcus aureus [2]): 0.3 µg/mL (≈ 0.905 µM)
- IC50 (Escherichia coli): 0.005 µg/mL (≈ 0.0151 µM)
- MBC (Escherichia coli): 0.6 µg/mL (≈ 1.81 µM)
- MIC (Escherichia coli): 0.3 µg/mL (≈ 0.905 µM)
- MBC (Staphylococcus aureus [3]): 0.5 µg/mL (≈ 1.51 µM)
- MIC (Staphylococcus aureus [3]): 0.3 µg/mL (≈ 0.905 µM)

SMILES: Cc1ccc(N(CCCCCC2CCCCC2)c2ccc[n+](C)c2)cc1.[I-]
- IC50 [1]: 1.5 µg/mL
- MBC [1]: 2.5 µg/mL
- MIC [1]: 2.5 µg/mL
- CC50 at 48 h [4]: > 10 µg/mL
- IC50 (Escherichia coli): 4.5 µg/mL
- MBC (Escherichia coli): > 20 µg/mL
- MIC (Escherichia coli): 20 µg/mL
- MFC (Aspergillus fumigatus): 5 µg/mL
- MIC (Aspergillus fumigatus): 5 µg/mL
- IC50 (Staphylococcus aureus [3]): 1 µg/mL
- MBC (Staphylococcus aureus [3]): 2.5 µg/mL
- MIC (Staphylococcus aureus [3]): 2.5 µg/mL

SMILES: Cc1cccc(N(CCCCCC2CCCCC2)c2ccc[n+](C)c2)c1.[I-]
- IC50 [1]: 1.1 µg/mL
- MBC [1]: 5 µg/mL
- MIC [1]: 1.3 µg/mL
- IC50 (Staphylococcus aureus [2]): 0.7 µg/mL
- MBC (Staphylococcus aureus [2]): 5 µg/mL
- MIC (Staphylococcus aureus [2]): 1.3 µg/mL
- IC50 (Escherichia coli): 7.7 µg/mL
- MBC (Escherichia coli): > 20 µg/mL
- MIC (Escherichia coli): > 20 µg/mL
- IC50 (Staphylococcus aureus [3]): 1.2 µg/mL
- MBC (Staphylococcus aureus [3]): 5 µg/mL
- MIC (Staphylococcus aureus [3]): 2.5 µg/mL

SMILES: CCc1ccc(N(CCCCCC2CCCCC2)c2ccc[n+](C)c2)cc1.[I-]
- IC50 [1]: 0.6 µg/mL
- MBC [1]: 5 µg/mL
- MIC [1]: 1.3 µg/mL
- IC50 (Staphylococcus aureus [2]): 0.2 µg/mL
- MBC (Staphylococcus aureus [2]): 5 µg/mL
- MIC (Staphylococcus aureus [2]): 3 µg/mL
- IC50 (Escherichia coli): 4 µg/mL
- MBC (Escherichia coli): 20 µg/mL
- MIC (Escherichia coli): 20 µg/mL
- IC50 (Staphylococcus aureus [3]): 0.7 µg/mL
- MBC (Staphylococcus aureus [3]): 2.5 µg/mL
- MIC (Staphylococcus aureus [3]): 1.3 µg/mL

SMILES: C[n+]1cccc(N(CCCCCC2CCCCC2)c2ccccc2Cl)c1.[I-]
- IC50 [1]: 2.1 µg/mL
- MBC [1]: 5 µg/mL
- MIC [1]: 2.5 µg/mL
- IC50 (Staphylococcus aureus [2]): 0.3 µg/mL
- MBC (Staphylococcus aureus [2]): 10 µg/mL
- MIC (Staphylococcus aureus [2]): 0.6 µg/mL
- IC50 (Escherichia coli): 7.6 µg/mL
- MBC (Escherichia coli): > 20 µg/mL
- MIC (Escherichia coli): > 20 µg/mL
- MFC (Aspergillus fumigatus): > 20 µg/mL
- MIC (Aspergillus fumigatus): > 20 µg/mL
- IC50 (Staphylococcus aureus [3]): 1.1 µg/mL
- MBC (Staphylococcus aureus [3]): 10 µg/mL
- MIC (Staphylococcus aureus [3]): 2.5 µg/mL

SMILES: CSc1ccc(N(CCCCCC2CCCCC2)c2ccc[n+](C)c2)cc1.[I-]
- IC50 [1]: 1 µg/mL
- MBC [1]: 5 µg/mL
- MIC [1]: 1.3 µg/mL
- CC50 at 48 h [4]: > 10 µg/mL
- IC50 (Staphylococcus aureus [2]): 0.3 µg/mL
- MBC (Staphylococcus aureus [2]): 5 µg/mL
- MIC (Staphylococcus aureus [2]): 0.6 µg/mL
- IC50 (Escherichia coli): 5.2 µg/mL
- MBC (Escherichia coli): 20 µg/mL
- MIC (Escherichia coli): 20 µg/mL
- MFC (Aspergillus fumigatus): 10 µg/mL
- MIC (Aspergillus fumigatus): 10 µg/mL
- IC50 (Staphylococcus aureus [3]): 1 µg/mL
- MBC (Staphylococcus aureus [3]): 2.5 µg/mL
- MIC (Staphylococcus aureus [3]): 2.5 µg/mL

SMILES: C[n+]1cccc(N(CCCCCC2CCCCC2)c2cccc(C(F)(F)F)c2)c1.[I-]
- IC50 [1]: 2 µg/mL
- MBC [1]: 2.5 µg/mL
- MIC [1]: 2.5 µg/mL
- IC50 (Escherichia coli): 4.5 µg/mL
- MBC (Escherichia coli): > 20 µg/mL
- MIC (Escherichia coli): > 20 µg/mL
- IC50 (Staphylococcus aureus [3]): 1.5 µg/mL
- MBC (Staphylococcus aureus [3]): 5 µg/mL
- MIC (Staphylococcus aureus [3]): 2.5 µg/mL

SMILES: Cc1ccccc1N(CCCCCC1CCCCC1)c1ccc[n+](C)c1.[I-]
- IC50 [1]: 1.6 µg/mL
- MBC [1]: 2.5 µg/mL
- MIC [1]: 2.5 µg/mL
- IC50 (Staphylococcus aureus [2]): 0.3 µg/mL
- MBC (Staphylococcus aureus [2]): 10 µg/mL
- MIC (Staphylococcus aureus [2]): 0.6 µg/mL
- IC50 (Escherichia coli): 9.4 µg/mL
- MBC (Escherichia coli): > 20 µg/mL
- MIC (Escherichia coli): > 20 µg/mL
- IC50 (Staphylococcus aureus [3]): 1 µg/mL
- MBC (Staphylococcus aureus [3]): 10 µg/mL
- MIC (Staphylococcus aureus [3]): 2.5 µg/mL

SMILES: C[n+]1cccc(N(CCCCCC2CCCCC2)c2ccccc2)c1.[I-]
- IC50 [1]: 2.1 µg/mL
- MBC [1]: 2.5 µg/mL
- MIC [1]: 2.5 µg/mL
- MFC (Candida albicans): > 20 µg/mL
- CC50 at 48 h [4]: > 10 µg/mL
- IC50 (Staphylococcus aureus [2]): 0.7 µg/mL
- MBC (Staphylococcus aureus [2]): 10 µg/mL
- MIC (Staphylococcus aureus [2]): 1.3 µg/mL
- IC50 (Escherichia coli): 7.6 µg/mL
- MBC (Escherichia coli): > 20 µg/mL
- MIC (Escherichia coli): > 20 µg/mL
- IC50 (Aspergillus fumigatus): 20 µg/mL
- MFC (Aspergillus fumigatus): > 20 µg/mL
- MIC (Aspergillus fumigatus): > 20 µg/mL
- IC50 (Staphylococcus aureus [3]): 3.4 µg/mL
- MBC (Staphylococcus aureus [3]): 20 µg/mL
- MIC (Staphylococcus aureus [3]): 10 µg/mL

SMILES: C[n+]1cccc2c1c1ccccc1n2CCCCCC1CCCCC1.[I-]
- IC50 [1]: 0.55 µg/mL
- MBC [1]: 2.5 µg/mL
- MIC [1]: 1.3 µg/mL
- IC50 (Candida albicans): 3 µg/mL
- MFC (Candida albicans): > 20 µg/mL
- MIC (Candida albicans): 5 µg/mL
- CC50 at 48 h [4]: 7.5 µg/mL
- IC50 (Escherichia coli): 5 µg/mL
- MBC (Escherichia coli): > 20 µg/mL
- MIC (Escherichia coli): > 20 µg/mL
- IC50 (Cryptococcus neoformans): 0.45 µg/mL
- MFC (Cryptococcus neoformans): 5 µg/mL
- MIC (Cryptococcus neoformans): 0.63 µg/mL
- IC50 (Aspergillus fumigatus): 0.45 µg/mL
- MFC (Aspergillus fumigatus): 5 µg/mL
- MIC (Aspergillus fumigatus): 0.63 µg/mL
- IC50 (Staphylococcus aureus [3]): 1.5 µg/mL
- MBC (Staphylococcus aureus [3]): 5 µg/mL
- MIC (Staphylococcus aureus [3]): 2.5 µg/mL

— ChEMBL document CHEMBL1781968, “δ-Carbolines and their ring-opened analogs: synthesis and evaluation against fungal and bacterial opportunistic pathogens” (Eur J Med Chem, 2011)
